Consider 16 molecules from ChEMBL document CHEMBL3853340, “Dihydropyrimidinones and -thiones with improved activity against human polyomavirus family members” (Bioorg Med Chem Lett, 2016).

Molecules are shown by their SMILES.

Series [1] in a line: Cytotoxicity against human MCF7 cells assessed as cell growth inhibition after 48 hrs by cell titer-glo assay. In kind it is toxicity, cell-based. The procedure, abridged:
(§1)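 Growth of MCF7 breast cancer cells and RMS13 rhabdomyosarcoma cells measured in the presence of compound. Values are the means ± SD of 2 independent experiments, each run in triplicate.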
(In general: Cellular ATP, detected with luciferase, serves as a proxy for viable cell number.)

Series [2] concerns Homo sapiens. In words: Inhibition of human Hsp70 expressed in Escherichia coli BL21(DE3) assessed as suppression of Hdj2-activated ATPase activity at 100 uM dosed 15 mins after Hsp70 and Hdj2 pre-incubation and measured after 60 mins by TLC based steady state ATPase assay relative to control. The class given is […]. The procedure, abridged: (§2)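 Hsp70 ATPase activity measured with Hdj2 (Hsp40) at a 1:0.5 Hsp70:Hsp40 molar ratio. Activity was normalized to DMSO-matched reactions lacking compound. Values are the means of three independent experiments.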

The target in series [3] is Large T antigen (Simian virus 40) (UniProt P03070). Briefly: Inhibition of ATPase activity of SV40 T antigen expressed in baculovirus at 10 uM by antibody affinity chromatography relative to control. The conditions noted are these: Betapolyomavirus macacae. The procedure, abridged: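 Purified T antigen ATPase activity measured with test agent at a final concentration of 10 μM. Activity was normalized to reactions with no compound but an equal amount of DMSO. Values are the means of three independent experiments.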
Sequence of Large T antigen (Simian virus 40) (P03070 whole entry): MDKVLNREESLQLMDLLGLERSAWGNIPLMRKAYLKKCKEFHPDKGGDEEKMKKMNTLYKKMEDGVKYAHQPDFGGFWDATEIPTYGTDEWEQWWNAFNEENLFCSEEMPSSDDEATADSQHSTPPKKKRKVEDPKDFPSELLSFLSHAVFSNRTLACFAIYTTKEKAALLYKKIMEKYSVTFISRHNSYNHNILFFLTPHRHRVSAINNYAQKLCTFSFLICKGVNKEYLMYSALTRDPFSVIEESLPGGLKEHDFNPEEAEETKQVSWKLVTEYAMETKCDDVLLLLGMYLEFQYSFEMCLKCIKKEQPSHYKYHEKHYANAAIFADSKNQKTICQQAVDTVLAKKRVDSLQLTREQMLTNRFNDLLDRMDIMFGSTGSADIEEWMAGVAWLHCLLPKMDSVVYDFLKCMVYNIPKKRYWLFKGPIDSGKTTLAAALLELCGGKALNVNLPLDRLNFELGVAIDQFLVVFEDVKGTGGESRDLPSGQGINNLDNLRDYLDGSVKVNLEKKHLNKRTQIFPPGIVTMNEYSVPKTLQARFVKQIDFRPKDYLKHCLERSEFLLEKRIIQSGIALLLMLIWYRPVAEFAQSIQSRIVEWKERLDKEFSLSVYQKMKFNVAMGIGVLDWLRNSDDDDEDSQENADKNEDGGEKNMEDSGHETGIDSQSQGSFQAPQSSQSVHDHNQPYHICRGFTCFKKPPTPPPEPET

The species named for series [4] is Homo sapiens. Briefly: Inhibition of human Hsp70 expressed in Escherichia coli BL21(DE3) assessed as suppression of ATPase activity at 100 uM after 60 mins by TLC based steady state ATPase assay relative to control. The gist of the method: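 Hsp70 ATPase activity measured without cochaperone. Activity was normalized to reactions with no compound but an equal amount of DMSO. Values are the means of three independent experiments.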

A short description of series [5]: Cytotoxicity against human RMS13 cells assessed as cell growth inhibition after 24 hrs by cell titer-glo assay. In kind it is toxicity, cell-based. The gist of the method: as §1
For a further series, the system named is JC polyomavirus. Briefly: Antiviral activity against JC polyomavirus MAD-4 infected in grivet COS7 cells assessed as reduction in DNA copy number after 7 days by PCR analysis. The class given is functional, cell-based. To be noted: MAD-4, COS-7, 168 h. The procedure, abridged: (§3)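 JC virus replication and viability measured in COS7 green monkey kidney cells. EC50 is the concentration giving 50% activity. CC50 is the concentration killing 50% of viable cells. Values come from two independent experiments.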

Series [6] in a line: Specificity index, ratio of CC50 for grivet COS7 cells to EC50 for JC polyomavirus MAD-4 infected in grivet COS7 cells. The arrangement: species or system COS-7.
Series [7] in a line: Distribution coefficient, logD of the compound. The class given is physicochemical. To be noted: octanol/water.
The next series relates to BK polyomavirus. Briefly: Antiviral activity against BK polyomavirus Gardner infected in human HFF cells assessed as reduction in DNA copy number after 7 days by PCR analysis. In kind it is functional, cell-based. To be noted: Betapolyomavirus hominis, 168 h. The procedure, abridged: (§4)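 BK virus replication and viability measured in human foreskin fibroblasts. EC50 is the concentration giving 50% activity. CC50 is the concentration killing 50% of viable cells. Values come from two independent experiments.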

The nature of series [8]: Cytotoxicity against JC polyomavirus MAD-4 infected grivet COS7 cells assessed as reduction in cell viability after 7 days by cell titer-glo assay. To be noted: chlorocebus aethiops, cos-7, 168 h. In kind it is toxicity, cell-based. The gist of the method: as §3
Series [9] is described as follows: Cytotoxicity against BK polyomavirus Gardner infected-human HFF cells assessed as reduction in cell viability after 7 days by cell titer-glo assay. The class given is toxicity, cell-based. The conditions noted are these: for CC50: hff, 168 h; for CC50 at 168 h: HFF cells infected with BK polyomavirus Gardner. The gist of the method: as §4
The nature of series [10]: Partition coefficient, logP of the compound. In kind it is physicochemical. The conditions noted are these: octanol/water.
Series [11] has as its system Homo sapiens. Briefly: Activation of human Hsp70 expressed in Escherichia coli BL21(DE3) assessed as stimulation of Hdj2-activated ATPase activity at 100 uM dosed 15 mins after Hsp70 and Hdj2 pre-incubation and measured after 60 mins by TLC based steady state ATPase assay relative to control. The class given is […]. The procedure, abridged: as §2

Broadly, the GI50 is the concentration at which growth is held to half of that of the control. Consider `CC1=C(C(=O)OCc2ccccc2)C(c2ccc(-c3ccccc3)cc2)NC(=S)N1Cc1ccc(-c2nnn[nH]2)cc1` (stereo not given), for which, in series [1], the GI50 at 48 h was found to be 140 µM. Besides, the fold change (FC) amounted to 4.5 in the series with Homo sapiens [2], 5.5 in series [3] and 1.4 in the series listed under Homo sapiens [4]. In addition, the GI50 at 24 h in [5] was found to be 87 µM.
Regarding `CCCCCCN(C(=O)CCCCCN1C(=O)NC(c2ccc(-c3ccccc3)cc2)C(C(=O)OCc2ccccc2)=C1C)C(C(=O)NCCCC)c1ccc(OCC(=O)OC)c(C(=O)OC)c1` (stereo not given), in series [1], the GI50 at 48 h came to 6 µM. Moreover, the GI50 at 24 h in series [5] amounted to 13 µM.
As to `CC1=C(C(=O)OCc2ccccc2)C(c2ccc(-c3ccccc3C)cc2)NC(=S)N1Cc1ccc(-c2nnn[nH]2)cc1` (stereo not given), the GI50 at 48 h in series [1] turned out to be 160 µM. Besides, the fold change (FC) in the series on Homo sapiens [2] was determined as 3.7; in series [3] it was 7.7. For the same molecule, the GI50 at 24 h in series [5] was determined as 68 µM.
The corresponding values for `CC1=C(C(=O)OCc2ccccc2)C(c2ccc(-c3ccccc3)cc2)NC(=O)N1Cc1ccc(-c2nnn[nH]2)cc1` (stereo not given) are 160 µM, 5, 2 and 96 µM.
The term EC50 denotes the concentration needed to bring the measured effect to its halfway point. A word on the logD: it is the decadic logarithm of the distribution of all forms, ionised or not, between an organic phase and buffer at a given pH. The low end stands for lower lipophilicity, the high end for higher lipophilicity. As a reminder, the CC50 is the concentration at which the toxic effect on the cells reaches its halfway point. The term logP denotes a log measure of how a compound divides between an organic and an aqueous phase. Read a high logP as a more lipophilic compound. Consider `CC1=C(C(=O)OCc2ccccc2)C(c2ccc(-c3ccccc3)cc2)N(Cc2ccc(-c3nnn[nH]3)cc2)C(=S)N1` (stereo not given), for which, in series [1], the 50% growth inhibitory concentration (GI50) at 48 h came to 110 µM. The fold change (FC) in the series with Homo sapiens [2] was determined as 5.3; in series [3] it was 4.5; in the series filed under Homo sapiens [4] it was 1.7. For the same molecule, the EC50 in the series with JC polyomavirus came to 0.75 µM; in the series on BK polyomavirus, 1.8 µM. Moreover, the “Ratio CC50/EC50” value in series [6] turned out to be 23. The molecule also had a logD in [7] of 4.8. For the same molecule, the CC50 in series [8] amounted to 18 µM; in series [9] it was 17 µM. For the same molecule, the logP in [10] was found to be 6.4. In [5], the GI50 at 24 h came to 72 µM.
Turning to `CC1=C(C(=O)OCc2ccccc2)C(c2ccc(-c3ccccc3)cc2)NC(=O)N1CCCCCc1nnn[nH]1` (stereo not given), the fold change (FC) in the series with Homo sapiens [2] was determined as 1.3; in series [3], 1.4; in the series filed under Homo sapiens [4] it was 1.2. Also, the EC50 turned out to be 3.5 µM in the series on JC polyomavirus and 3.9 µM in the series with BK polyomavirus. Moreover, the CC50 in series [8] turned out to be 24 µM. In series [9], the CC50 at 168 h is > 67 µM.
As to `CC1=C(C(=O)OCc2ccccc2)C(c2ccc(-c3ccccc3)cc2)NC(=S)N1CCCCCc1nnn[nH]1` (stereo not given), the values for the fold change (FC) (with Homo sapiens [2]; in series [3]) were 1.7 and 2.1, respectively. Also, in series [5], the GI50 at 24 h came to 110 µM.
`CC1=C(C(=O)OCc2ccccc2)C(c2ccc(-c3ccccc3)cc2)NC(=S)N1CCCCCC(=O)O` (stereo not given) returned a fold change (FC) in series [3] of 1.5. Besides, the GI50 at 24 h in series [5] is 100 µM.
On to `Nc1ccn(C[C@@H](CO)OCP(=O)(O)O)c(=O)n1.O.O` [CIDOFOVIR], for which the EC50 in the series with JC polyomavirus worked out at 2 µM; in the series with BK polyomavirus, 1.1 µM. Moreover, the “Ratio CC50/EC50” value in [6] amounted to 24. In series [8], the cytotoxic concentration (CC50) was 49 µM. In [9], the CC50 at 168 h is > 100 µM.
Take `CC1=C(C(=O)OCc2ccccc2)C(c2ccc(-c3ccccc3C)cc2)NC(=O)N1Cc1ccc(-c2nnn[nH]2)cc1` (stereo not given): in series [1], the GI50 at 48 h is 140 µM. The EC50 in the series on JC polyomavirus is 4.2 µM; in the series with BK polyomavirus, 1.7 µM. Besides, the CC50 in series [8] was found to be 21 µM; in series [9], 20 µM. The GI50 at 24 h in series [5] is 73 µM.
Consider `CC1=C(C(=O)OCc2ccccc2)C(c2ccc(-c3ccccc3)cc2)N(Cc2ccc(-c3nnn[nH]3)cc2)C(=O)N1` (stereo not given), for which the fold change (FC) in the series on Homo sapiens [2] amounted to 5; in [3], 2.3; in the series listed under Homo sapiens [4], 1.2.
As for `CC1=C(C(=O)OCc2ccccc2)C(c2ccc(-c3ccccc3C)cc2)N(Cc2ccc(-c3nnn[nH]3)cc2)C(=S)N1` (stereo not given), the fold change (FC) is 4.8 in the series with Homo sapiens [2], 7.5 in series [3] and 1.3 in the series filed under Homo sapiens [4]. Moreover, the GI50 at 24 h in [5] is 62 µM.
As to `CC1=C(C(=O)OCc2ccccc2)C(c2ccc(-c3ccccc3C)cc2)NC(=O)N1CCCCCc1nnn[nH]1` (stereo not given), in series [1], the GI50 at 48 h turned out to be 72 µM. The fold change (FC) in the series with Homo sapiens [2] was determined as 3; in series [3], 2.1; in the series filed under Homo sapiens [4] it was 1.4. Besides, in series [5], the GI50 at 24 h was 100 µM.
For the molecule `CC1=C(C(=O)OCc2ccccc2)C(c2ccc(-c3ccccc3)cc2)NC(=O)N1CCCCCC(=O)O` (stereo not given), the fold change (FC) (in series [3]; with Homo sapiens [11]) was 1.5 throughout. The GI50 at 24 h in [5] worked out at 120 µM.
`CC1=C(C(=O)OCc2ccccc2)C(c2ccc(-c3ccccc3C)cc2)NC(=S)N1CCCCCc1nnn[nH]1` (stereo not given): the fold change (FC) in the series with Homo sapiens [2] amounted to 2.5; in series [3], 4.7. In addition, the GI50 at 24 h in [5] came to 100 µM.
`CC1=C(C(=O)OCc2ccccc2)C(c2ccc(-c3ccccc3)cc2)N(CCCCCC(=O)O)C(=S)N1` (stereo not given) had a fold change (FC) in series [3] of 1.6. Besides, the 50% growth inhibitory concentration (GI50) at 24 h in series [5] stood at 110 µM.
